# Only some compounds are listed: those with a hit (about 2.5% of all), similar ones and a draw of the others.
# SENP8 block-1: blocks human SENP8 cleavage of Nedd8 substrate. Q96LD8. recombinant SENP8, Nedd8 substrate fluorescence. inhibition, % at 20 µM. 0.64% of 360,000 active; in the data active = inhibition mostly above about 40%, no sharp cut-off; inactive = mostly below about 27%
# SENP1 inh: inhibitors of human SENP1 SUMO protease catalytic domain. Q9P0U3. 0.21% of 360,000 active. recombinant SENP1 catalytic domain, CyPet-SUMO1-YPet FRET cleavage. AID 624204. inhibition, % at 10 µM;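 active = inhibition at least 30% at 10 µM, raw YFP signal under a set limit, fluorescence ratio 0.5 to 1.5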;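 note: 0% = enzyme with DMSO and 100% = no enzyme wells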
# Target sequence (Q9P0U3 419-644 limits assumed): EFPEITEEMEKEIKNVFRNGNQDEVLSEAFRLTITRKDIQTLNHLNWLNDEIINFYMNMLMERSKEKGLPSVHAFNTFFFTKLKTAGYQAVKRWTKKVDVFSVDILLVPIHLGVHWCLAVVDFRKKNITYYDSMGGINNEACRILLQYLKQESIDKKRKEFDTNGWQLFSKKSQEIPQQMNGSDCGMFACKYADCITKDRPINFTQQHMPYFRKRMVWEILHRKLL
#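 Assay system: hSENP1 catalytic domain, recombinant. Amount: SENP1 enzyme, 20 pM final. Schedule: 50 min reaction, RT, dark. Technique: FRET, CFP and YFP emission. Control set: no-enzyme wells low, DMSO-plus-enzyme wells high control.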
# SENP6 inh: SENP6 protease inhibition; inhibition, % at 10 µM; AID 2599; Recombinant SENP6 catalytic domain, aminoluciferin luminescence; 1.8% of 330,000 active;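 active = inhibition above about 50% at the single tested dose, limit read from the data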;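 note: plate controls were DMSO wells with enzyme for no effect and DMSO wells lacking enzyme for full effect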
# SENP7 block: inhibitors of human SENP7 protease | Q9BQF6 | recombinant SENP7, Z-RLRGG-aminoluciferin luminescence, 40 min | 1.5% of 330,000 active | inhibition, % at 5 µM | AID 434973;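 active = inhibition above about 50% at the single test dose, limit read from the data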;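 note: plate controls were DMSO with enzyme for no effect and no enzyme buffer wells for full effect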
# SENP8 block-2: SENP8 protease inhibition; Q96LD8; purified SENP8, Z-RLRGG-aminoluciferin cleavage, luminescence; inhibition, % at 10 µM; 1.2% of 330,000 active; in the data active = inhibition above about 50%
# SENP8 confirm: human SENP8 inhibition, confirmed. shares compounds with SENP7 block. Recombinant SENP8, Z-RLRGG-aminoluciferin luminescence, 60 min. inhibition, % at 12.5 µM. 40% of 6,200 active. AID 488912;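 active = mean inhibition across replicates above about 50%, limit read from the data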
# SENP6 confirm: confirmation of human SENP6 protease inhibitors | shares compounds with SENP7 block | recombinant SENP6, Z-RLRGG-aminoluciferin luminescence | inhibition, % at 12.5 µM | 58% of 6,200 active | AID 488915
# SENP7 conf: confirmation of human SENP7 protease inhibitors. shares compounds with SENP7 block. recombinant SENP7, Z-RLRGG-aminoluciferin luminescence, 40 min. inhibition, % at 12.5 µM. 69% of 6,200 active
# Casp3 select: inhibits human caspase-3 in SENP selectivity test; shares compounds with SENP7 block; purified caspase-3, Z-DEVD-aminoluciferin luminescence, 60 min; inhibition, % at 12.5 µM; 60% of 6,200 active; AID 488918;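 active = mean inhibition above about 50%, limit read from the data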;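 note: plate controls were enzyme with DMSO for no effect and wells without caspase-3 for full effect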
# Target sequence (P42574 28-227 limits assumed): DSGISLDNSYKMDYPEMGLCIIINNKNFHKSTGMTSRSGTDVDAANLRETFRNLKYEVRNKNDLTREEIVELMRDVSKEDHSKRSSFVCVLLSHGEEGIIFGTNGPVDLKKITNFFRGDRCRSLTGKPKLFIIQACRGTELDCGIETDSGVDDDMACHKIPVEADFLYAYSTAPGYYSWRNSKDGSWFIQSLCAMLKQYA
# SENP luc ctr: counter-screen for SENP inhibitors: luminescence interference; shares compounds with SENP7 block; Pre-incubated SENP8/Z-RLRGG-aminoluciferin, luciferase luminescence interference; 39% of 6,200 active; inhibition, % at 12.5 µM;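 active = mean inhibition above about 50% when retested at one dose, limit read from the data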;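 note: plate controls were DMSO wells with completed reaction for no effect and substrate without enzyme for full effect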
# Numbers without * were called inactive; x = not tested or not shown.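 Rule for the calls, unless noted: active = mean inhibition above about 50% in the one-dose retest (limit read from the data); inactive = the rest.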
SMILES,SENP8 block-1,SENP1 inh,SENP6 inh,SENP7 block,SENP8 block-2,SENP8 confirm,SENP6 confirm,SENP7 conf,Casp3 select,SENP luc ctr
CN(CCO)c1nc(N)c2c(N)nc3c(c2c1C#N)CC(=O)N3Cc1cccs1,-385.7,-36.5,73.9*,32.2,-2.6,-23.4,-15.2,-10.7,-10.8,-6.0
C[C@H](CO)N1C[C@H](C)[C@@H](CN(C)Cc2ccc(Oc3ccccc3)cc2)Oc2c(NS(=O)(=O)c3cn(C)cn3)cccc2C1=O,-5.8,0.6,8.4,8.8,3.8,x,x,x,x,x
CCN1C(=O)/C(=C/C=C2/Sc3ccccc3N2CCO)SC1=S,29.7,13.4,21.0,7.2,13.1,x,x,x,x,x
COCC(C)n1c(C)cc(C(=O)COC(=O)c2n[nH]c3ccccc23)c1C (stereo unspecified),16.5,0.5,54.9*,29.6,20.7,47.9,41.8,66.8*,46.7,47.5
COc1cccc(C(=O)Nc2ccc(NC(=O)C3CC3)cn2)c1,22.5,2.1,85.1*,82.0*,59.7*,69.4*,69.3*,89.2*,89.1*,12.5
Cc1ccc(NC(=O)c2ccc([N+](=O)[O-])o2)cc1C,15.5,1.4,75.9*,87.3*,60.7*,80.8*,80.4*,94.1*,78.6*,79.8*
CCCCC1(Cc2cccc([N+](=O)[O-])c2)C(=O)N(c2ccccc2)N(c2ccccc2)C1=O,23.5,0.2,-12.0,-2.4,-6.9,x,x,x,x,x
CCCC(=O)Nc1ccc(C#Cc2ccccc2)cc1,10.9,-3.7,45.1,51.4*,6.3,2.1,12.9,18.8,12.7,1.9
CCN1CCN(c2ccc(NC(=O)CC3OC(=O)c4ccccc43)cc2C)CC1 (stereo unspecified),9.6,0.5,x,x,x,x,x,x,x,x
N#CCCN(CCN1CCCC1)S(=O)(=O)c1ccc(-c2ccc([N+](=O)[O-])cc2)cc1,9.8,2.6,17.9,-9.5,-11.9,x,x,x,x,x
COc1ccccc1NC(=O)c1cc2ccccc2o/c1=N\O,13.0,1.5,3.0,7.3,-23.0,x,x,x,x,x
Cc1ccn2c(c1)nc(=S)n2C(=O)c1ccccc1,-16.2,-2.8,60.0*,75.6*,-7.0,41.2,52.1*,76.1*,39.4,40.8
C=CCn1c(N)c(C(=O)Nc2ccccc2)c2nc3ccccc3nc21,-401.3,-10.8,64.2*,19.8,52.4*,-19.8,5.1,7.1,-2.9,-1.9
Cc1cc(N=NC(=O)c2ccccc2O)c2ccccc2c1O,20.2,3.7,19.8,10.6,4.7,x,x,x,x,x
Cc1ccsc1/C=N/NC(=O)CNC(=O)c1ccccc1,-12.1,1.5,13.9,-4.9,0.5,x,x,x,x,x
COc1cccc(NC(=O)/C=C/c2ccco2)c1,1.7,-5.5,58.5*,91.6*,84.4*,-11.5,87.5*,99.5*,93.2*,87.7*
COC(=O)[C@]1(C)N[C@H](c2ccc(SC3CCCCC3)c(OC)c2)[C@@H]2C(=O)N(C)C(=O)[C@@H]21,-113.7,2.8,-3.6,-6.1,10.7,x,x,x,x,x
O=c1cc(-c2ccccc2)oc2ccc(Br)cc12,15.4,0.1,42.0,72.5*,45.0,7.5,9.1,14.5,22.4,5.7
COc1cc(C2N=C(c3ccccc3)NO2)cc(Br)c1O (stereo unspecified),-165.4,-6.2,91.2*,28.0,77.2*,85.0*,84.0*,91.7*,58.1*,85.2*
CC(=O)Nc1ccc(Cl)cc1-c1ccccc1,20.7,2.5,x,x,x,x,x,x,x,x
O=C(NCCSc1ccccc1)c1ccccc1,12.6,4.5,44.8,25.8,-7.8,x,x,x,x,x
CCCCCCSC1=C(C#N)C(=O)NC2(CCCCC2)S1,39.6,-0.7,34.6,-1.2,59.2*,7.9,86.9*,94.5*,39.5,88.5*
CCc1ccc(OCc2ccc(C(=O)O)o2)cc1,3.8,1.3,90.5*,86.5*,90.4*,94.9*,94.9*,99.9*,52.1*,93.8*
O=C(O)c1cc(-c2ccc3ccccc3c2)nc2ccc(F)cc12,-369.0,-1.8,72.8*,32.9,66.0*,-2.1,5.8,14.4,9.4,24.0

# From PubChem
